According to ChEMBL document CHEMBL3611988, “Design and synthesis of 4-benzylpiperidine carboxamides as dual serotonin and norepinephrine reuptake inhibitors” (Bioorg Med Chem, 2015):

How the values were obtained:
Type in all cases: cell-based
[1] = target: T1, Sodium-dependent noradrenaline transporter (Homo sapiens, UniProt P23975); experiment: Inhibition of human NET expressed in HEK293 cells assessed as reduction of […] reuptake using [3H]-NET at 3 uM after 15 mins by liquid scintillation counting relative to venlafaxine HCl
In short: (§1)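 HEK-293 cells stably transfected with hSERT or hNET, grown at 37 °C in 5% CO2, seeded in poly-lysine-coated 24-well plates for 24 h. Washed, then preincubated with test drug in uptake buffer (Tris/HEPES, NaCl, KCl, CaCl2, MgSO4, ascorbic acid, glucose; pH 7.1) at 37 °C for 15–20 min. Radiolabelled substrate added at 20 nM final for about 5 min at 37 °C. Cells washed three times with ice-cold buffer and lysed in 1% SDS.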

[2] = target: T2, Sodium-dependent serotonin transporter (Homo sapiens, UniProt P31645); experiment: Inhibition of human SERT expressed in HEK293 cells assessed as reduction of serotonin reuptake using [3H]-SERT at 1 uM after 15 mins by liquid scintillation counting relative to venlafaxine HCl; in short: as §1
Target sequence in this assay (P31645 whole entry, looked up): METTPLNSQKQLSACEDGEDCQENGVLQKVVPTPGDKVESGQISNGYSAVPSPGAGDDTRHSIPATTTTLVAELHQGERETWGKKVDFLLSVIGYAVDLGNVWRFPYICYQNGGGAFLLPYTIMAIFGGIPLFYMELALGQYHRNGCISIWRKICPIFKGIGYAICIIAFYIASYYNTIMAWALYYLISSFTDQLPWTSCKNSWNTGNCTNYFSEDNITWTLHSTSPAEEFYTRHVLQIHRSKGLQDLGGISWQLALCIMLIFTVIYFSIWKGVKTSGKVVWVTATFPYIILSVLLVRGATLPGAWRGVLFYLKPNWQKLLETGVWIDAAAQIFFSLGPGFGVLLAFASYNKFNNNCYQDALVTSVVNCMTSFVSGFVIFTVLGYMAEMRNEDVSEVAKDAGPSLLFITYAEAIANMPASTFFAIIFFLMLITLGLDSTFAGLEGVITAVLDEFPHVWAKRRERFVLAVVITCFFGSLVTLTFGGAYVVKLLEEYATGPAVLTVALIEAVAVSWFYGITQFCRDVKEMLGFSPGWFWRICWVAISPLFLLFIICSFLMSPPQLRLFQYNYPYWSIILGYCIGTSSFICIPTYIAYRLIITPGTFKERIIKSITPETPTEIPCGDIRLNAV

[3] = target: T1, Sodium-dependent noradrenaline transporter; experiment: Inhibition of human NET expressed in HEK293 cells assessed as reduction of […] reuptake using [3H]-NET at 1 uM after 15 mins by liquid scintillation counting relative to GBR-12909; in short: as §1
[4] = target: T2, Sodium-dependent serotonin transporter; experiment: Inhibition of human SERT expressed in HEK293 cells assessed as reduction of serotonin reuptake using [3H]-SERT after 15 mins by liquid scintillation counting
Target sequence in this assay (P31645 whole entry): as the sequence (P31645 whole entry, looked up) above

[5] = target: T1, Sodium-dependent noradrenaline transporter; experiment: Inhibition of human NET expressed in HEK293 cells assessed as reduction of […] reuptake using [3H]-NET after 15 mins by liquid scintillation counting; in short: as §1

T1 sequence (P23975 whole entry): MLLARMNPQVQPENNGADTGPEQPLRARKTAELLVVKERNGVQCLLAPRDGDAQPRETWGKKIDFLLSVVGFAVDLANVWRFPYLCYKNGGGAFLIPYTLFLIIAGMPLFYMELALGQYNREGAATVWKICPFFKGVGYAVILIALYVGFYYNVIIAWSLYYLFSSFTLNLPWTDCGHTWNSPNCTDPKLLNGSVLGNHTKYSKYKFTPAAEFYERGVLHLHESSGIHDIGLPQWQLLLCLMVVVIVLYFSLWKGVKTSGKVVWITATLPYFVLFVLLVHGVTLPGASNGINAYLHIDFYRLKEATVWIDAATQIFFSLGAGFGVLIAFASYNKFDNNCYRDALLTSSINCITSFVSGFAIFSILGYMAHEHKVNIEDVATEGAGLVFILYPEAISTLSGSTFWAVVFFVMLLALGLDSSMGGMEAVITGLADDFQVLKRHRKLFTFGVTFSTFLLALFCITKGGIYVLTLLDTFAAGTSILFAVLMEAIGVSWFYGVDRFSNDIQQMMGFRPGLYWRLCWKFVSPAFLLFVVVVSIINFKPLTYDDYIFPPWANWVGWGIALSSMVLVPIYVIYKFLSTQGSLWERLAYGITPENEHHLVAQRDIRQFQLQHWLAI

Ratio [1]	Ratio [2]	Ratio [3]	IC50 [4] [nM]	IC50 [5] [nM]	SMILES
1.92	0.77	–	–	–	O=C(NCCN1CCC(Cc2ccccc2)CC1)c1cc2ccccc2s1
1.09	0.78	–	–	–	O=C(NCCN1CCC(Cc2ccccc2)CC1)c1cc2ccccc2o1
1.49	0.58	–	–	–	O=C(NCCN1CCC(Cc2ccccc2)CC1)c1cc2ccccc2[nH]1
1.49	0.98	–	986	472	O=C(NCCN1CCC(Cc2ccccc2)CC1)c1ccc(-c2ccccc2)cc1
–	0.95	1.03	108	342	O=C(NCCCN1CCC(Cc2ccccc2)CC1)c1ccc2ccccc2c1
–	0.91	0.1	–	–	O=C(NCCN1CCC(Cc2ccccc2)CC1)c1cccc2ccccc12
–	0.51	0.83	–	–	O=C(NCCN1CCC(Cc2ccccc2)CC1)c1ccc2cc(Br)ccc2c1
1.54	0.84	–	500	621	O=C(NCCCN1CCC(Cc2ccccc2)CC1)c1cc2ccccc2o1
–	0.6	1.32	–	–	O=C(NCCCN1CCC(Cc2ccccc2)CC1)c1cccc2ccccc12
–	0.8	1.27	–	–	O=C(NCCN1CCC(Cc2ccccc2)CC1)c1ccc2ccccc2c1
–	1.03	0.53	786	275	O=C(NCCN1CCC(Cc2ccccc2)CC1)c1ccc2ccccc2n1
0.62	0.85	–	–	–	O=C(NCCCN1CCC(Cc2ccccc2)CC1)c1ccc2ccccc2n1

The next lines start with the compound.

SMILES	Ratio [1]	Ratio [2]	Ratio [3]	IC50 [4] [nM]	IC50 [5] [nM]
O=C(NCCN1CCC(Cc2ccccc2)CC1)c1cc(Cl)cc(Cl)c1	–	0.64	1	–	–
O=C(NCCCN1CCC(Cc2ccccc2)CC1)c1cc2ccccc2s1	1.8	1.1	–	449	4750
O=C(NCCN1CCC(Cc2ccccc2)CC1)C(c1ccccc1)c1ccccc1	1.04	0.29	–	–	–
O=C(NCCCN1CCC(Cc2ccccc2)CC1)C(c1ccccc1)c1ccccc1	1.19	0.26	–	–	–
O=C(NCCCN1CCC(Cc2ccccc2)CC1)c1ccc(-c2ccccc2)cc1	1.59	1.01	–	56	153
O=C(NCCN1CCC(Cc2ccccc2)CC1)C(c1ccc(Cl)cc1)c1ccc(Cl)cc1	1.54	0.4	–	–	–
O=C(NCCCN1CCC(Cc2ccccc2)CC1)c1ccc2cc(Br)ccc2c1	–	1.11	0.94	1910	885
O=C(NCCCN1CCC(Cc2ccccc2)CC1)c1cc(Cl)cc(Cl)c1	–	0.83	1.12	422	267
O=C(NCCCN1CCC(Cc2ccccc2)CC1)c1cc2ccccc2[nH]1	1.72	0.84	–	546	268
COc1ccc2cc(C(=O)NCCCN3CCC(Cc4ccccc4)CC3)ccc2c1	–	0.98	1	323	238
O=C(NCCCN1CCC(Cc2ccccc2)CC1)C(c1ccc(Cl)cc1)c1ccc(Cl)cc1	1.37	0.19	–	–	–
COc1ccc2cc(C(=O)NCCN3CCC(Cc4ccccc4)CC3)ccc2c1	1.97	0.63	–	–	–
